Experimental data collected from several papers.
Lines come from different studies, so protocols differ.
Target: Casein kinase I isoform delta (CSNK1D, Homo sapiens, UniProt P48730)

SMILES	observed	mode	technique	tested at	endpoint	value
Cc1nc(N2CC[C@@H](O)C2)ncc1-c1cc(C(F)(F)F)cc2[nH]ncc12	cell-free assay		competition with immobilised ligand	1 µM	remaining binding	95%
N#CCCc1ccc2c(c1)-c1[nH]c3ccc([N+](=O)[O-])cc3c1CC(=O)N2	cell-free assay			0.5 µM	remaining signal	97.4%
O=C1CCc2cc(Nc3cc(OC4CCOCC4)c([N+](=O)[O-])cc3Cl)ccc2N1	cell-free assay		competition with immobilised ligand	1 µM	remaining binding	90%
Cc1ccc(NC(=O)c2ccc(C)c(C(F)(F)F)c2)cc1C#Cc1nn(C2CCC(O)CC2)c2ncnc(N)c12 (stereo not shown)	cell-free assay			10 µM	remaining signal	88%
COc1cc(Nc2cnc(C#N)c(O[C@H](C)CN(C)C)n2)ncc1-c1cnn(C)c1	enzyme activity	inhibitor	radiometric	10 µM	remaining activity	22%
COc1cc2ncnc(Nc3ccc(Oc4ccccc4)c(C)c3C)c2cc1OC	enzyme activity	inhibitor		1 µM	inhibition	1%
CC(C)(C)c1nc(-c2cccc(NS(=O)(=O)c3c(F)cccc3F)c2F)c(-c2ccnc(N)n2)s1	enzyme activity	inhibitor	radiometric	1 µM	remaining activity	81%
Cc1cc(NC(=O)c2cccc3cc(-c4cccc5[nH]nc(N)c45)ccc23)ccc1F	enzyme activity	inhibitor		0.1 µM	activity vs control	96%
CO[C@H]1CC[C@H](CNc2ccc(S(=O)(=O)NC(=O)c3ccc(N4CCN(CC5=C(c6ccc(Cl)cc6)CC(C)(C)CC5)CC4)cc3Oc3cnc4[nH]ccc4c3)cc2[N+](=O)[O-])CC1	cell-free assay		competition with immobilised ligand	1 µM	remaining binding	93%
COc1cc(Cl)c(C(=O)N[C@@H](CN[C@H]2CC[C@@H](N)CC2)Cc2ccc(C#N)cc2)cc1-c1ccc(CN[C@H](C)c2ccc(C)cc2)o1	enzyme activity	inhibitor		1 µM	remaining activity	89%
Nc1cnc(N2CCc3cc(S(=O)(=O)Nc4c(F)cc(Cl)cc4F)cc(N4CCCC4=O)c32)nc1	cell-free assay		competition with immobilised ligand	1 µM	remaining binding	98%
CS(=O)(=O)Nc1cccc(-c2csc(NC(=O)CSc3nc4nccnc4c(=O)n3CCc3ccccc3)n2)c1	enzyme activity	inhibitor		10 µM	inhibition	10%
Cc1ccc(C(=O)Nc2ccc(CN3CCN(C)CC3)c(C(F)(F)F)c2)cc1C#Cc1cnc2cccnn12	enzyme activity			23.5 nM	remaining activity	100%
CS(=O)(=O)N1CCCC(NC(=O)[C@H](CCC2CCCCC2)NC(=O)c2ccc(CNC(=O)c3cnc4ccccn34)cc2)C1 (stereo partly shown)	cell-free assay		competition with immobilised ligand	0.1 µM	remaining binding	84%
FC(F)(F)Oc1cccc(-c2cnc3ccc(-c4ccncc4)nn23)c1	enzyme activity	inhibitor	radiometric	1 µM	activity vs control	100%
CN([C@@H]1CCc2c(CC(=O)O)c3cc(S(C)(=O)=O)ccc3n2C1)S(=O)(=O)c1ccc(F)cc1	cell-free assay		competition with immobilised ligand	1 µM	remaining binding	100%
CC(C)(O)[C@H]1CC[C@H](Nc2ccc3ncc(-c4cccc(C(F)(F)F)c4)n3n2)CC1	enzyme activity	inhibitor		1 µM	remaining activity	84.2%
CC/C(=N\NC(=O)NCc1cccc(O)c1)c1ccc(O)c(C)c1O	enzyme activity	inhibitor		0.1 µM	inhibition	3.7%
Cc1nccc(COC(=O)N2C[C@@H]3[C@@H](CNC(=O)c4ccc5[nH]nnc5c4)[C@@H]3C2)n1	cell-free assay		competition with immobilised ligand	1 µM	remaining binding	97%
COc1cc2c(N3CCN(C(=O)Nc4ccc(OC(C)C)cc4)CC3)ncnc2cc1OCCCN1CCCCC1	cell-free assay			0.5 µM	remaining signal	90.9%
Nc1c(C(=O)NCc2ccc(C(=O)NCCCC3CCCCC3)cc2)cnn1-c1ccccc1	cell-free assay		competition with immobilised ligand	0.1 µM	remaining binding	100%
Nc1ncnc2c1cnn2-c1ccccc1	cell-free assay			0.5 µM	remaining signal	79.5%
Nc1ncnc2occ(-c3ccc(NC(=O)Nc4cc(C(F)(F)F)ccc4F)cc3)c12	cell-free assay	inhibitor		20 µM	remaining signal	3.9%
O=C1Nc2ccc(Cl)cc2C1=Cc1cc(Cl)c(O)c(Cl)c1	cell-free assay			0.5 µM	remaining signal	89.6%
O=C(Nc1cnn(-c2csc(C(=O)NC3COC3)c2)c1)Nc1ccccc1Cl	enzyme activity	inhibitor		5 µM	remaining activity	101%
